Reference: ChEMBL document CHEMBL1165973, “Design, synthesis and antibacterial activity of novel andrographolide derivatives” (Bioorg Med Chem, 2010)
Calls of active or inactive are those of the source. The rule behind the calls is not given here.

What was measured:
[1] = system: Pseudomonas aeruginosa; experiment: Antibacterial activity at Pseudomonas aeruginosa PAO1 at 2 mM; type: functional, organism-based
[2] = system: Pseudomonas aeruginosa PAO1; experiment: Inhibition of Pseudomonas aeruginosa PAO1 quorum sensing assessed as inhibition of pycocyanin production at 0.5 mM after 24 hrs by spectrometry
In short: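 PAO1 grown overnight in LB, washed in fresh medium and diluted to OD600 0.05. Aliquots were grown 24 h in tubes with compound at 0.5 mM. Pyocyanin was extracted from filtered culture supernatant and quantified by a published method. Significance versus untreated control was set at P < 0.05.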

[3] = system: Pseudomonas aeruginosa PAO1; experiment: Inhibition of Pseudomonas aeruginosa PAO1 quorum sensing assessed as inhibition of protease production at 0.5 mM after 10 hrs by colorimetric method
In short: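 PAO1 grown overnight at 37 °C in PB medium ([…]), washed, diluted to OD600 0.05 and grown to midlog. Cells were washed again, reset to OD600 0.05 and cultured 10 h with compound at 0.5 mM. Filtered supernatant was incubated with azocasein in 10 mM Tris pH 7.2 and 1 mM CaCl₂ for 4 h at 37 °C with agitation, then quenched with NaOH and centrifuged.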

| SMILES | inhibition [2] | inhibition [3] | Activity [1] |
| --- | --- | --- | --- |
| C=C1CC[C@@H]2[C@]3(C)COC(C)(C)O[C@@H]3CC[C@@]2(C)[C@@H]1C/C=C1/C(=O)OC[C@H]1OC(=O)/C=C/c1ccco1 |  |  | inactive |
| C=C1CC[C@@H]2[C@]3(C)COC(C)(C)O[C@@H]3CC[C@@]2(C)[C@@H]1C/C=C1/C(=O)OC[C@H]1OC(=O)CCCCCCC |  |  | inactive |
| C=C1CC[C@@H]2[C@]3(C)COC(C)(C)O[C@@H]3CC[C@@]2(C)[C@@H]1C/C=C1/C(=O)OC[C@H]1OC(=O)C12CC3CC(CC(C3)C1)C2 |  |  | inactive |
| C=C1CC[C@@H]2[C@]3(C)COC(C)(C)O[C@@H]3CC[C@@]2(C)[C@@H]1C/C=C1/C(=O)OC[C@H]1OC(=O)CCCC1CCCC1 |  |  | inactive |
| C=C1CC[C@@H]2[C@](C)(CO)[C@H](O)CC[C@@]2(C)[C@@H]1C/C=C1/C(=O)OC[C@H]1OC(=O)CC12CC3CC(CC(C3)C1)C2 | Active | Active | inactive |
| C=C1CC[C@@H]2[C@]3(C)COC(C)(C)O[C@@H]3CC[C@@]2(C)[C@@H]1C/C=C1/C(=O)OC[C@H]1OC(=O)CCCCC |  |  | inactive |
| C=C1CC[C@@H]2[C@]3(C)COC(C)(C)O[C@@H]3CC[C@@]2(C)[C@@H]1C/C=C1/C(=O)OC[C@H]1OC(=O)CCCCCCCCCCC |  |  | inactive |
| C=C1CC[C@@H]2[C@]3(C)COC(C)(C)O[C@@H]3CC[C@@]2(C)[C@@H]1C/C=C1/C(=O)OC[C@H]1OC(=O)/C=C/C |  |  | inactive |
| C=C1CC[C@@H]2[C@]3(C)COC(C)(C)O[C@@H]3CC[C@@]2(C)[C@@H]1C/C=C1/C(=O)OC[C@H]1OC(=O)/C=C/C1CCCCC1 |  |  | inactive |
| C=C1CC[C@@H]2[C@]3(C)COC(C)(C)O[C@@H]3CC[C@@]2(C)[C@@H]1C/C=C1/C(=O)OC[C@H]1OC(=O)CCCC |  |  | inactive |
| C=C1CC[C@@H]2[C@](C)(CO)[C@H](O)CC[C@@]2(C)[C@@H]1C/C=C1/C(=O)OC[C@H]1OC(=O)/C=C/C1CCCCC1 | Active | Active | inactive |

Now from value to compound, other results behind:

| inhibition [2] | inhibition [3] | SMILES | Activity [1] |
| --- | --- | --- | --- |
| Active | Active | C=C1CC[C@@H]2[C@](C)(CO)[C@H](O)CC[C@@]2(C)[C@@H]1C/C=C1/C(=O)OC[C@H]1OC(=O)CCCCC1CCCC1 | inactive |
| Active |  | C=C1CC[C@@H]2[C@](C)(CO)[C@H](O)CC[C@@]2(C)[C@@H]1C/C=C1/C(=O)OC[C@H]1OC(=O)CCCCCCC | inactive |
| Active | Active | C=C1CC[C@@H]2[C@](C)(CO)[C@H](O)CC[C@@]2(C)[C@@H]1C/C=C1/C(=O)OC[C@H]1OC(=O)/C=C/C | inactive |
| Active | Active | C=C1CC[C@@H]2[C@](C)(CO)[C@H](O)CC[C@@]2(C)[C@@H]1C/C=C1/C(=O)OC[C@H]1OC(=O)CCCCCCCCCCC | inactive |
| Active | Active | C=C1CC[C@@H]2[C@](C)(CO)[C@H](O)CC[C@@]2(C)[C@@H]1C/C=C1/C(=O)OC[C@H]1OC(=O)CCCC[C@H]1CCSS1 |  |
| Active | Active | C=C1CC[C@@H]2[C@](C)(CO)[C@H](O)CC[C@@]2(C)[C@@H]1C/C=C1/C(=O)OC[C@H]1OC(=O)/C=C/c1ccco1 | inactive |
| Active |  | C=C1CC[C@@H]2[C@](C)(CO)[C@H](O)CC[C@@]2(C)[C@@H]1C/C=C1/C(=O)OC[C@H]1O |  |
| Active | Active | C=C1CC[C@@H]2[C@](C)(CO)[C@H](O)CC[C@@]2(C)[C@@H]1C/C=C1/C(=O)OC[C@H]1OC(=O)CCCCC | inactive |
| Active |  | C=C1CC[C@@H]2[C@](C)(CO)[C@H](O)CC[C@@]2(C)[C@@H]1C/C=C1/C(=O)OC[C@H]1OC(=O)CCCC | inactive |
